Source: ChEMBL document CHEMBL1153390, “Substituted terphenyl compounds as the first class of low molecular weight allosteric inhibitors of the luteinizing hormone receptor” (J Med Chem, 2009)
Calls of active or inactive are those of the source. No cut-off for these calls is given here.

Key:
[1] = target: T1, Lutropin-choriogonadotropic hormone receptor (Homo sapiens, UniProt P22888); assay: Displacement of [3H]Org43553 from human luteinizing hormone receptor expressed in CHOK1 cells at 10 uM by scintillation spectrometry; assay type: cell-based; conditions: CHO-K1
How it was run: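 Membranes (50 µg protein) from CHO-K1 cells stably expressing human LH receptor incubated 90 min at 30 °C with 4.5 nM [3H]Org 43553 and 10 µM compound. Buffer was 25 mM Tris-HCl pH 7.4, 2 mM MgCl2, 0.1% BSA. Nonspecific binding defined with 10 µM Org 43553. Filtration on GF/B, ice-cold washes, scintillation counting. Result given as % displacement of specific binding, n=2, duplicate.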

[2] = target: T1, Lutropin-choriogonadotropic hormone receptor; assay: Displacement of [3H]Org43553 from human luteinizing hormone receptor expressed in CHOK1 cells assessed as increase in radioligand dissociation at 10 uM by scintillation spectrometry relative to control; assay type: cell-based; conditions: CHO-K1
How it was run: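 Membranes (50 µg protein) from CHO-K1 cells stably expressing human LH receptor preloaded with 4.5 nM [3H]Org 43553 for 90 min at 30 °C in 25 mM Tris-HCl pH 7.4, 2 mM MgCl2, 0.1% BSA. Dissociation then started with 10 µM Org 43553 ± 10 µM compound in 50% DMSO vehicle. Bound label measured after 30 min by GF/B filtration and scintillation counting. Control set at 100%. n=2, duplicate.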

[3] = target: Adenosine receptor A2a (Homo sapiens) (UniProt P29274); assay: Binding affinity to adenosine A2A receptor
[4] = target: T2, Adenosine receptor A1 (Homo sapiens) (UniProt P30542); assay: Binding affinity to adenosine A1 receptor
T2 sequence (whole entry): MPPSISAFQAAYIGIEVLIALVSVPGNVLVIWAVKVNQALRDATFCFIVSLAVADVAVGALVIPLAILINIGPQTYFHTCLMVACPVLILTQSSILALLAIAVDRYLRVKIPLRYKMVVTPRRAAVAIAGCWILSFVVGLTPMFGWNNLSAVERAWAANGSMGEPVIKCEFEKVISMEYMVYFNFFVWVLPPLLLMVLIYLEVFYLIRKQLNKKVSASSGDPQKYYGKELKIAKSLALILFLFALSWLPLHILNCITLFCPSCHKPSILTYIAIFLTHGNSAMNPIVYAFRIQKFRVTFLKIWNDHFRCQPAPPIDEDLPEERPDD

[5] = target: T1, Lutropin-choriogonadotropic hormone receptor; assay: Antagonist activity at human luteinizing hormone receptor expressed in CHOK1 cells assessed as decrease in recombinant luteinizing hormone activation potency at 10 uM by c-AMP-mediated luciferase assay; assay type: functional, cell-based; conditions: CHO-K1
How it was run: (§1)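 Cells as for the CRE-luciferase assay (human LH receptor, CHO-K1), stimulated 4 h with ten concentrations of recLH, rec-hCG or Org 43553, with or without 10 µM test compound. Luminescence read-out. Shift is the EC50 ratio with/without compound; 1 nM recLH response set 100%. At least three assays in duplicate.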

[6] = target: T1, Lutropin-choriogonadotropic hormone receptor; assay: Antagonist activity at human luteinizing hormone receptor expressed in CHOK1 cells assessed as decrease in recombinant human chorionic gonadotropin activation potency at 10 uM by c-AMP-mediated luciferase assay; assay type: functional, cell-based; conditions: CHO-K1; how it was run: as §1
[7] = target: T1, Lutropin-choriogonadotropic hormone receptor; assay: Antagonist activity at human luteinizing hormone receptor expressed in CHOK1 cells assessed as decrease in Org 43553 activation potency at 10 uM by c-AMP-mediated luciferase assay; assay type: functional, cell-based; conditions: CHO-K1; how it was run: as §1
[8] = target: T1, Lutropin-choriogonadotropic hormone receptor; assay: Agonist activity at human luteinizing hormone receptor expressed in CHOK1 cells assessed as c-AMP-mediated luciferase production; assay type: functional, cell-based, CHO-K1
How it was run: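 CHO-K1 cells stably expressing human LH receptor and CRE-luciferase, 7.5 × 10^5 cells/mL in DMEM/F12 with insulin and apo-transferrin. Stimulated 4 h, then luciferase read by luminescence. Basal activity set 0%; 1 nM recLH set 100%. Means of at least three assays in duplicate.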

[9] = target: T1, Lutropin-choriogonadotropic hormone receptor; assay: Displacement of [3H]Org43553 from human luteinizing hormone receptor expressed in CHOK1 cells; assay type: cell-based, CHO-K1
How it was run: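 CHO-K1 membranes stably expressing human LH receptor, 50 µg protein, in 25 mM Tris-HCl pH 7.4 with 2 mM MgCl2 and 0.1% BSA. Incubated with 4.5 nM [3H]Org 43553 at 30 °C for 90 min, using 10 µM or a range of competitor concentrations. Nonspecific binding defined with 10 µM Org 43553. Read by filtration and scintillation counting; IC50 from nonlinear regression.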

[10] = target: T1, Lutropin-choriogonadotropic hormone receptor; assay: Displacement of [125I]human chorionic gonadotropin from human luteinizing hormone receptor expressed in CHOK1 cells by gamma counting; assay type: cell-based; conditions: CHO-K1
[11] = target: T1, Lutropin-choriogonadotropic hormone receptor; assay: Agonist activity at human luteinizing hormone receptor expressed in CHOK1 cells assessed as c-AMP-mediated luciferase production at 10 uM; assay type: functional, cell-based; conditions: CHO-K1
[12] = target: T3, Adenosine receptor A3 (Homo sapiens) (UniProt P0DMS8); assay: Activity at adenosine A3 receptor assessed as allosteric modulation
T3 sequence (whole entry): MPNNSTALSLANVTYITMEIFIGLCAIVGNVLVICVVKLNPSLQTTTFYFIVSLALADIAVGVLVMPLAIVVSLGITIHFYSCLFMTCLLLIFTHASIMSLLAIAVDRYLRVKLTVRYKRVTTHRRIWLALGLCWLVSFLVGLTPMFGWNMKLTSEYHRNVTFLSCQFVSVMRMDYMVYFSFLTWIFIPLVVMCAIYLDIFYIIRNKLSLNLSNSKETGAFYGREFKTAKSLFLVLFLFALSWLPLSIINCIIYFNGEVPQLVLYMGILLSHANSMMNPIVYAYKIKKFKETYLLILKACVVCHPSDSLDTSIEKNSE

[13] = target: T1, Lutropin-choriogonadotropic hormone receptor; assay: Displacement of [125I]human chorionic gonadotropin from human luteinizing hormone receptor expressed in CHOK1 cells assessed as increase in radioligand dissociation at 10 uM after 4 hrs by infinite dilution method; assay type: cell-based; conditions: CHO-K1
How it was run: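 CHO-K1 membranes expressing human LH receptor, prelabelled with 125I-hCG. Dissociation was started by infinite dilution in the presence of 10 µM compound, and bound radioligand was measured after 4 h. t=0 binding set 0% dissociation, nonspecific 100%. At least two assays in triplicate.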

T1 sequence (P22888 whole entry): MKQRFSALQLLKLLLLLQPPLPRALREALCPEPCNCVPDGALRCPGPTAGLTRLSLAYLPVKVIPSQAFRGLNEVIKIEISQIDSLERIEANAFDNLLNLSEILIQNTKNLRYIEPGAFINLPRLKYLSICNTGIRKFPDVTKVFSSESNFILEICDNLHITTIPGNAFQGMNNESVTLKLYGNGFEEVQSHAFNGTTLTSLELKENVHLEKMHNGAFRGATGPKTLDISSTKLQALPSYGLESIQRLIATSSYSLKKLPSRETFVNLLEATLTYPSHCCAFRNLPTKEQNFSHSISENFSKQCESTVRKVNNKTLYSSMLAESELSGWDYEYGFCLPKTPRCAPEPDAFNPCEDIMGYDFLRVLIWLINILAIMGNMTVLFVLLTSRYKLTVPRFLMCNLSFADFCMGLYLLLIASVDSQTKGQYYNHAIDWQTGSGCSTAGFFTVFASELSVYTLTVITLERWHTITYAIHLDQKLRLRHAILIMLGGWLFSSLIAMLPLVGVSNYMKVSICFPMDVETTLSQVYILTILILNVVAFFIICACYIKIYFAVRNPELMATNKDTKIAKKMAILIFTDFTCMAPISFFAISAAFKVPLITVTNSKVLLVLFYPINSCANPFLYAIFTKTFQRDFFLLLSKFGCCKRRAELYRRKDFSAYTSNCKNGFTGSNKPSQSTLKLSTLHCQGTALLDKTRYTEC
Adenosine receptor A2a (Homo sapiens), sequence (P29274 whole entry): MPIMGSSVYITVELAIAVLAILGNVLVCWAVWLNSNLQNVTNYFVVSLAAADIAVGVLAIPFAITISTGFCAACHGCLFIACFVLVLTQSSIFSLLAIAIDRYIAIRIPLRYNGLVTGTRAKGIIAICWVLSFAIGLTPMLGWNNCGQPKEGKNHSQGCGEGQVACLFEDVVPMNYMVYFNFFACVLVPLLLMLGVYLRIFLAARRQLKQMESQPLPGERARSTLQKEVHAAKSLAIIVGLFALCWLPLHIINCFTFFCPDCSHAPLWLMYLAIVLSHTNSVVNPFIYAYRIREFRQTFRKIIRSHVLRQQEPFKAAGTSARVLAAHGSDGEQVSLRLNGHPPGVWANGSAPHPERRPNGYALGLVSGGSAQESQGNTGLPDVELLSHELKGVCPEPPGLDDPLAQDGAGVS

Compound | Activity [1] | Activity [2] | further results
O=C(Nc1cc(-c2ccccc2)cc(-c2ccccc2)c1)C1CCCC1 | 30% | 56% | 
N#Cc1c(N)cc(-c2ccccc2)cc1-c1cccs1 |  | 29% | 
O=C(Nc1ccccc1)Oc1cc(-c2ccccc2)cc(-c2ccccc2)c1 | 28% | 79% | Activity [3]: inactive; Activity [4]: inactive
CCCNC(=O)Oc1cc(-c2ccccc2)cc(-c2ccccc2)c1 | 47% | 72% | 
CC(C)NC(=O)Oc1cc(-c2ccccc2)cc(-c2ccccc2)c1 | 14% | 55% | 
CC(C)(C)NC(=O)Oc1cc(-c2ccccc2)cc(-c2ccccc2)c1 | 68% | 82% | 
O=C(Nc1cc(-c2ccccc2)cc(-c2ccccc2)c1)NC1CCCC1 | 49% | 70% | 
O=C(NC1CCCCC1)Oc1cc(-c2ccccc2)cc(-c2ccccc2)c1 | 83% | 51% | 
O=C(NC1CCCC1)Oc1cccc(-c2ccccc2)c1 | 81% | 75% | Activity [5]: Active; Activity [6]: Active; Activity [7]: Active
CCNC(=O)Oc1cc(-c2ccccc2)cc(-c2ccccc2)c1 | -1% | 61% | 
COc1ccc(-c2cc(OC(=O)NC3CCCC3)cc(-c3ccc(OC)cc3)c2)cc1 | 17% | 31% | 
CCCCNC(=O)Oc1cc(-c2ccccc2)cc(-c2ccccc2)c1 | 61% | 65% | 
Oc1cc(-c2ccccc2)cc(-c2ccccc2)c1 | -2% | 27% | 
COc1ccc(C(=O)Nc2nc(-c3ccccc3)cc(-c3ccccc3)n2)cc1 |  | 42% | 
O=C(NC1CCCC1)Oc1cc(-c2ccccc2)cc(-c2ccccc2)c1 | 91% | 88% | fold change (FC) [5]: 3; EC50 [8]: 1600 nM; fold change (FC) [6]: 3; fold change (FC) [7]: 2; IC50 [9]: 2300 nM; Activity ([9]; CHO-K1): Dose-dependent effect; Activity [10]: inactive; Activity [11]: 31%; Activity [12]: inactive; Activity [13]: Active
COc1ccc(NC(=O)Oc2cc(-c3ccccc3)cc(-c3ccccc3)c2)cc1 | 58% | 35% | 
O=C(NC1CCCC1)Oc1cc(-c2ccc(Cl)c(Cl)c2)cc(-c2ccc(Cl)c(Cl)c2)c1 | 7% |  | 
COc1ccc(-c2cc(OC(=O)NC3CCCC3)cc(-c3ccccc3)c2)cc1 | 67% | 83% | 
Nc1cc(-c2ccccc2)cc(-c2ccccc2)c1 | 9% | 42% | 
c1ccc(Cn2cnc3c(-c4ccccc4)cc(-c4ccccc4)nc32)cc1 |  | 16% | 
O=C(NC1CCCC1)Oc1cc(-c2ccccc2)cc(-c2ccc(Cl)c(Cl)c2)c1 | 69% | 64% | 
CCCCCNC(=O)Oc1cc(-c2ccccc2)cc(-c2ccccc2)c1 | 30% | 80% | 
Cc1ccc(-c2cc(OC(=O)NC3CCCC3)cc(-c3ccccc3)c2)cc1 | 72% | 102% | Activity [5]: Active; Activity [7]: Active
O=C(NC1CCCC1)Oc1cc(-c2ccccc2)cc(-c2ccc(Cl)cc2)c1 | 77% | 71% | 
O=C(Nc1ccc(Cl)cc1)Oc1cc(-c2ccccc2)cc(-c2ccccc2)c1 | 9% | 19% | 
Cc1ccc(-c2cc(OC(=O)NC3CCCC3)cc(-c3ccc(C)cc3)c2)cc1 | 62% | 59% | 
O=C(NC1CCCC1)Oc1cc(-c2ccc(Cl)cc2)cc(-c2ccc(Cl)cc2)c1 | 55% |  | 
O=C(Oc1cc(-c2ccccc2)cc(-c2ccccc2)c1)C1CCCC1 | 9% | 41% | 
